# Sampled rows, rich in hits. Any-hit rate of the full collection: about 12%.
# WT yeast gro inh – growth inhibition of WT yeast, mitochondrial fusion screen; actives 2.1% (n = 190,000); AID 1362; inhibition, % at 10 µM; mitochondrial fusion phenotypic screen, WT strain; in the data active = inhibition above about 58%; tested in S. cerevisiae
# Diaphorase act – counter-screen for diaphorase-based assays: diaphorase activators and chemical reducers; Diaphorase/resazurin coupled assay, resorufin fluorescence, 16 min; active compounds read high; 1 = vehicle wells, 0 = NADH-free wells; activation factor at 20 µM; actives 0.005% (n = 190,000);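 active = diaphorase activity raised at least twofold by the compound at 20 µM; inactive = activation factor below 2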
#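 Assay system: Purified diaphorase enzyme from Clostridium kluyveri | Amount: Enzyme 0.07 U/mL final | Dosing: Compound 20 µM once, DMSO 1% | Timing: 16 min reaction at room temperature | Detection: Fluorescence, excitation 544 nm and emission 590 nm | Evaluation: Higher resorufin formation from activation or reduction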
# ROMK primary – human ROMK K+ channel modulation, primary screen; P48048; Tet-inducible ROMK, thallium flux fluorescence; actives lie on both sides; B-score at 10 µM; actives 2% (n = 130,000);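 active = signal ratio slope over the read window, or its plate-corrected B-score, at least 3 SD from the plate mean, either direction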;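 note: B-score of the F/F0 ratio slope over 7 to 12 s after thallium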
# Lmaj promast – Leishmania major promastigote growth inhibition. actives 9% (n = 200,000). Leishmania major promastigotes, resazurin fluorescence viability. inhibition, % at 10 µM. AID 1063; in the data active = inhibition above about 50%;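 note: promastigotes grown with compound for 44 hours at 28 °C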
# KCC2 mod – modulators of human KCC2 chloride dependent transport; Q9H2X9; B-score of Tl+ flux slope (higher = more flux/activation; lower = inhibition) at 10 µM; KCC2 cells, thallium flux FluoZin-2 fluorescence; AID 1456; actives 2.2% (n = 190,000);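 active = thallium flux slope and its plate-corrected score both differing from the plate sample mean at a set confidence after two filtering rounds, in either direction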;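 note: slope of fluorescence scaled to starting intensity during 10 to 20 s after thallium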
# Target sequence (Q9H2X9 whole entry, looked up): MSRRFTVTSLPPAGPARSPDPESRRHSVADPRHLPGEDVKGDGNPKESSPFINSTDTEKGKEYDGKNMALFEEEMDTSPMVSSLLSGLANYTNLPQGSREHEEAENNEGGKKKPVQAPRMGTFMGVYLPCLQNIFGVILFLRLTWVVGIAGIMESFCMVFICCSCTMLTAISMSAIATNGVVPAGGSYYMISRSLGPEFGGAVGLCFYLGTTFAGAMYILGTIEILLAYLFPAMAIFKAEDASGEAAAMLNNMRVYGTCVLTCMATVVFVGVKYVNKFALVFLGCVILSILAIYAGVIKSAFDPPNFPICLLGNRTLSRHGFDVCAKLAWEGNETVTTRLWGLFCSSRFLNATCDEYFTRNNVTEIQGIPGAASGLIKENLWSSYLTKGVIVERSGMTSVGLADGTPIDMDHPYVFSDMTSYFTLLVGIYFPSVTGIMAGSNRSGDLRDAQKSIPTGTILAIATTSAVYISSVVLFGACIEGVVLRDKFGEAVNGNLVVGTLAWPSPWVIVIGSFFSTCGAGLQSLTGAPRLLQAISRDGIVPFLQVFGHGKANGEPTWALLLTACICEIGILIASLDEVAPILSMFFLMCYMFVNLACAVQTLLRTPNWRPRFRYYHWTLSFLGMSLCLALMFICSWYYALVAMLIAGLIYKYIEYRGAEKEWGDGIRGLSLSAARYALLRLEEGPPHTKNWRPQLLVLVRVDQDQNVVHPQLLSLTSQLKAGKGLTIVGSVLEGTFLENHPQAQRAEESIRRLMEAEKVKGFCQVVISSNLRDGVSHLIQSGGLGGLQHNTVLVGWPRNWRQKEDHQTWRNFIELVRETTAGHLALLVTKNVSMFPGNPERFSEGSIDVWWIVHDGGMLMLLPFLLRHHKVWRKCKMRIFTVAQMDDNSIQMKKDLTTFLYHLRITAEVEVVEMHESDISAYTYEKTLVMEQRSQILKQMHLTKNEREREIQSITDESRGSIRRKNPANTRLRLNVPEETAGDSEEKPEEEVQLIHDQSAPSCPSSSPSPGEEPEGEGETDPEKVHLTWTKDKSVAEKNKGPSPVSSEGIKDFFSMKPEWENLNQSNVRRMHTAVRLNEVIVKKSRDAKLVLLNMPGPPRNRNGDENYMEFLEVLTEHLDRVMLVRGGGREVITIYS
# Diaphorase inh – counter-screen for diaphorase-based assays: diaphorase inhibitors and chemical oxidizers; inhibition, % at 20 µM; diaphorase resazurin-to-resorufin fluorescence, NADH, 16 min; bacterial (C. kluyveri) enzyme, not human; actives 0.69% (n = 190,000);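 active = primary screen inhibition at 20 µM above a set limit, cut at about 50% in these data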;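 note: plate controls were DMSO with full reaction for no effect and wells lacking NADH for full effect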
#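 Assay system: diaphorase enzyme from Clostridium kluyveri; Input: enzyme working solution with 0.14 U/mL diaphorase; Timing: 16 min at room temperature; Technique: resorufin fluorescence, excitation 544 nm, emission 590 nm; Benchmarks: positive control minus NADH, DMSO neutral control.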
# An asterisk follows results filed as active; · = no result shown.
SMILES,WT yeast gro inh,Diaphorase act,ROMK primary,Lmaj promast,KCC2 mod,Diaphorase inh
Cc1ccc(/C=C/C(=O)c2ccccc(=O)c2O)cc1C,-20,0.6,-0.37,97*,32*,40
COc1ccc(-c2[nH]c3ccccc3c2SCCNC(=O)c2ccccc2)cc1,50,0.8,-2,40,-0.13,16
O=C(c1ccccc1)N1CCCCC(Cl)C1=O (configuration not stated),-15,1,-0.16,-8,0.99,2
NNc1nc2c(-c3ccc(Cl)cc3)nnn2c2ccccc12,20,0.9,-0.35,86*,0.49,6
O=C(c1ccccc1)N1CCN2C(=O)c3ccccc3C12c1ccc(Cl)cc1 (configuration not stated),-9,0.9,-0.13,76*,-2.9,12
CCOCCCNC(=S)N1C2CCC1CC(NC(=O)NC1CCCCC1)C2 (configuration not stated),-14,1,·,-7,·,-4
Cn1nc([N+](=O)[O-])c(C(C#N)c2ccccn2)c(Cl)c1=O (configuration not stated),-15,0.7,-0.24,100*,-0.18,31
O=C(CN1CCN(CCN2C(=O)c3cccc4cccc(c34)C2=O)CC1)c1ccc(F)cc1,19,0.9,·,37,·,11
CCc1cccc2c(C(=O)CSc3nncn3-c3ccc(OC)cc3)c[nH]c12,-10,0.9,0.12,53*,0.058,6
Cc1ccc(S(=O)(=O)NCC(c2ccco2)N2CCOCC2)cc1 (configuration not stated),8,0.9,0.28,-3,-0.023,14
O=C(O)CSc1cccc[n+]1[O-],-8,1,0.18,-2,0.2,-1
Cc1ccc(C)c(-n2nnnc2SCC(=O)NCCC2=CCCCC2)c1,32,0.8,·,1,-1.3,24
CCCCc1n[nH]c(=S)n1Cc1ccc(C)cc1,11,1,-1,2,0.77,4
CC1CCCC(NC(=O)Cc2ccc(Br)cc2)C1C (configuration not stated),2,1,-0.47,5,0.043,4
COc1ccc2c(c1)C(=O)[C@H](O)[C@@H](c1ccc(OC)c(Br)c1)O2,12,0.8,-0.027,99*,-0.74,15
O=C(Cn1nc(-c2ccccc2)c2ccccc2c1=O)Nc1ccccn1,-4,1.1,·,-1,-2,-6
Cc1sc2nc(CSc3ccccc3)nc(NCCN(C)C)c2c1C,15,1,·,92*,1.5,-1
COc1cc(/C=C2/SC(=O)N(Cc3ccccc3)C2=O)ccc1OCc1ccncc1,-3,1,0.61,92*,0.3,-1
Nc1ccc2nc(SCC(=O)Nc3ccc(N4CCOCC4)c(Cl)c3)sc2c1,11,0.8,·,6,-0.85,22
O=C(CNC(=O)c1ccc(Cl)cc1)OCC(=O)N1CCCC1,-1,1,0.51,0,0.4,0
N#Cc1ccccc1CSc1nc2ccsc2c(=O)n1Cc1ccccn1,25,0.8,0.14,43,0.24,16
COc1ccc(CCn2c(N)c(C#N)c3nc4ccccc4nc32)cc1OC,-3,0.7,·,91*,-1.2,31
COc1ccc(CN2C(=O)/C(=C/c3ccncc3)SC2=S)cc1,0,0.9,-1.1,68*,0.57,7
O=C(O)CCC(=O)NCc1cn(-c2ccccc2)nc1-c1cccc(Br)c1,1,0.9,·,59*,3.8,14
O=C(Nc1ccccc1)N(O)c1ccc(Cl)cc1,17,0.8,·,9,·,15
SMILES,WT yeast gro inh,Diaphorase act,ROMK primary,Lmaj promast,KCC2 mod,Diaphorase inh
CN1CCN(CC(O)COC(c2ccccc2)c2ccccc2)CC1 (configuration not stated),-10,1,0.13,-1,-0.002,1
CC(NC(=O)c1ccccc1)c1nc2ccccc2n1Cc1ccccc1F (configuration not stated),-5,1,·,53*,-1.3,2
O=C(Nc1cccc2cccnc12)c1cccnc1,-43,0.9,-0.049,24,-1.9,9
O=C(Cn1c(-c2ccccc2)c[n+]2ccsc12)c1ccc(Br)cc1,22,0.9,-0.87,24,1.5,7
CN1CCN(CCC(=O)N/N=C/c2cc([N+](=O)[O-])ccc2O)CC1,7,0.7,0.082,100*,-0.23,34
O=C(Nc1cccc2ccccc12)c1cc2c(cc1Br)OCO2,·,·,·,·,0.49,·
CC1=NN(C(=O)c2csc(C)c2)C(O)(C(F)(F)F)C1 (configuration not stated),-6,0.9,0.34,-3,0.79,13
O=C(CN(c1cccc(C(F)(F)F)c1)S(=O)(=O)c1ccc(Cl)c([N+](=O)[O-])c1)NCc1ccccc1Cl,-10,0.8,-0.096,100*,-0.043,21
O=C(C1=C[C@H](c2coc3ccccc3c2=O)C[C@H](OCCCCO)O1)N1CCN(Cc2ccc3c(c2)OCO3)CC1,3,0.8,·,0,-1.5,23
CCOC(=O)c1oc2ccc(S(=O)(=O)n3nc(-c4ccccc4)cc3N)cc2c1C,-3,0.7,·,97*,·,28
CCOc1ccc(Nc2nnc(Cc3ccc(OC)cc3)c(=O)[nH]2)cc1,-1,0.9,-0.25,0,0.17,9
O=C(NNC1CC(=O)N(c2cccc(Cl)c2)C1=O)c1cccs1 (configuration not stated),0,1,0.54,63*,0.24,-4
CC(=O)c1ccc(OCC(=O)c2ccc(-c3ccccc3)cc2)cc1,17,0.9,-0.6,60*,-2.5,14
CCOc1cc(CNC(CC)CO)ccc1OCC(=O)Nc1cccc(C(F)(F)F)c1 (configuration not stated),1,1,-1.6,82*,0.98,-3
Cc1cc(C)c(NC(=O)CN2CCC(NC(=O)NC3CCCCC3)CC2)c(C)c1,-5,1.2,0.42,-4,·,-18
O=C(NCCc1ccc(Cl)cc1)C1CCC(=O)N1Cc1ccc(F)cc1 (configuration not stated),13,0.9,·,-5,-1.1,11
Cc1ccc(Nc2c(-c3ccccc3O)nc3ncccn23)cc1,·,·,-1.3,·,1.8,·
COc1ccc(-c2cn(/N=C/c3ccc(Cl)cc3Cl)c(N)n2)cc1,39,0.9,0.16,5,1.1,15
COCCn1c(/C=C/c2ccccc2)nc2ccccc21,23,0.9,0.74,16,-0.95,10
O=C1c2ccccc2C(=O)N1CCCCN(C(=O)c1cc([N+](=O)[O-])ccc1Cl)c1ccc(Cl)cc1,66*,0.9,0.88,58*,-0.018,7
O=C(CCc1ccc(S(=O)(=O)N2CCOCC2)cc1)Nc1ccc2c(c1)OCCO2,·,·,·,·,-0.84,·
CCCC(=O)NC(=S)N1CCN(c2ccc([N+](=O)[O-])cc2)CC1,7,0.9,0.054,70*,-0.28,11
CCCCNC1=C(Br)C(=O)CC(C)(C)C1,4,0.8,0.14,-3,0.95,18
COc1ccnc(Oc2ccc(Cl)cc2)c1C#N,-6,1.1,-1.7,2,2,-7
